According to ChEMBL document CHEMBL5058577, “EUbOPEN Chemogenomics Library 2 (Multiplex)” (2022):

Tested on: U2OS
Assay: Multiplex assay against U2OS
Format: toxicity, cell-based
Settings: human
How it was run: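 Compound was added to live cells that had been stained at seeding with Hoechst33342, BioTracker Green Microtubule Cytoskeleton Dye, MitoTracker Red and Annexin V Alexa Fluor 680, and imaging followed on a CQ1 microscope at 37°C and 5% CO2. CellPathfinder machine-learning gating divided cells into Hoechst high-intensity objects or normal cells, normal cells into healthy, pyknosed or fragmented nuclei, and pyknosed cells into mitotic or apoptotic. Tubulin, mitochondrial-mass and membrane-permeability phenotypes are per cents of healthy-nucleus cells.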

[1] = 12 h, 1 µM, compound concentration 1 uM, replicate 1
[2] = 12 h, 1 µM, compound concentration 1 uM, replicate 2
[3] = 12 h, 10 µM, compound concentration 10 uM, replicate 1
[4] = 12 h, 10 µM, compound concentration 10 uM, replicate 2
[5] = 24 h, 1 µM, compound concentration 1 uM, replicate 1
[6] = 24 h, 1 µM, compound concentration 1 uM, replicate 2
[7] = 24 h, 10 µM, compound concentration 10 uM, replicate 1
[8] = 24 h, 10 µM, compound concentration 10 uM, replicate 2
[9] = 48 h, 1 µM, compound concentration 1 uM, replicate 1
[10] = 48 h, 1 µM, compound concentration 1 uM, replicate 2
[11] = 48 h, 10 µM, compound concentration 10 uM, replicate 1
[12] = 48 h, 10 µM, compound concentration 10 uM, replicate 2

Compound: CCOc1c2c(c(OCC)c3ncccc13)CN(c1ccc(CS(=O)(=O)NC(=O)Cc3ccccc3OC)cc1C)C2=O
- Population Apoptotic (%) [1]: 64%
- Population Fragmented Nuclei (%) [1]: 22%
- Population Healthy Nuclei (%) [1]: 70%
- Population Hoechst High Intensity Objects (%) [1]: 2%
- Population Membrane Permeable-Phenotype (%) [1]: 7%
- Population Mitochondria Different-Phenotype (%) [1]: 3%
- Population Mitotic Cells (%) [1]: 35%
- Population Normal (%) [1]: 97%
- Population Pyknosed Nuclei (%) [1]: 7%
- Population Tubulin-Different-Phenotype (%) [1]: 2%
- Total Cell Count [1]: 189
- Population Apoptotic (%) [2]: 100%
- Population Fragmented Nuclei (%) [2]: 13%
- Population Healthy Nuclei (%) [2]: 82%
- Population Hoechst High Intensity Objects (%) [2]: 1%
- Population Membrane Permeable-Phenotype (%) [2]: 9%
- Population Mitotic Cells (%) [2]: 0%
- Population Normal (%) [2]: 98%
- Population Pyknosed Nuclei (%) [2]: 4%
- Population Tubulin-Different-Phenotype (%) [2]: 6%
- Total Cell Count [2]: 93
- Population Apoptotic (%) [3]: 81%
- Population Fragmented Nuclei (%) [3]: 30%
- Population Healthy Nuclei (%) [3]: 63%
- Population Hoechst High Intensity Objects (%) [3]: 2%
- Population Membrane Permeable-Phenotype (%) [3]: 5%
- Population Mitochondria Different-Phenotype (%) [3]: 3%
- Population Mitotic Cells (%) [3]: 18%
- Population Normal (%) [3]: 97%
- Population Pyknosed Nuclei (%) [3]: 6%
- Population Tubulin-Different-Phenotype (%) [3]: 2%
- Total Cell Count [3]: 248
- Population Apoptotic (%) [4]: 80%
- Population Fragmented Nuclei (%) [4]: 21%
- Population Healthy Nuclei (%) [4]: 75%
- Population Membrane Permeable-Phenotype (%) [4]: 8%
- Population Mitochondria Different-Phenotype (%) [4]: 6%
- Population Mitotic Cells (%) [4]: 20%
- Population Pyknosed Nuclei (%) [4]: 3%
- Population Tubulin-Different-Phenotype (%) [4]: 3%
- Total Cell Count [4]: 136
- Population Apoptotic (%) [5]: 80%
- Population Fragmented Nuclei (%) [5]: 21%
- Population Healthy Nuclei (%) [5]: 71%
- Population Hoechst High Intensity Objects (%) [5]: 3%
- Population Membrane Permeable-Phenotype (%) [5]: 4%
- Population Mitochondria Different-Phenotype (%) [5]: 0%
- Population Mitotic Cells (%) [5]: 20%
- Population Normal (%) [5]: 96%
- Population Pyknosed Nuclei (%) [5]: 6%
- Population Tubulin-Different-Phenotype (%) [5]: 1%
- Total Cell Count [5]: 235
- Population Apoptotic (%) [6]: 100%
- Population Fragmented Nuclei (%) [6]: 19%
- Population Healthy Nuclei (%) [6]: 76%
- Population Hoechst High Intensity Objects (%) [6]: 1%
- Population Membrane Permeable-Phenotype (%) [6]: 7%
- Population Mitochondria Different-Phenotype (%) [6]: 4%
- Population Mitotic Cells (%) [6]: 0%
- Population Normal (%) [6]: 98%
- Population Pyknosed Nuclei (%) [6]: 4%
- Population Tubulin-Different-Phenotype (%) [6]: 4%
- Total Cell Count [6]: 125
- Population Apoptotic (%) [7]: 76%
- Population Fragmented Nuclei (%) [7]: 27%
- Population Healthy Nuclei (%) [7]: 61%
- Population Hoechst High Intensity Objects (%) [7]: 3%
- Population Membrane Permeable-Phenotype (%) [7]: 6%
- Population Mitochondria Different-Phenotype (%) [7]: 2%
- Population Mitotic Cells (%) [7]: 23%
- Population Normal (%) [7]: 96%
- Population Pyknosed Nuclei (%) [7]: 10%
- Population Tubulin-Different-Phenotype (%) [7]: 1%
- Total Cell Count [7]: 285
- Population Apoptotic (%) [8]: 100%
- Population Fragmented Nuclei (%) [8]: 17%
- Population Healthy Nuclei (%) [8]: 76%
- Population Hoechst High Intensity Objects (%) [8]: 0%
- Population Mitotic Cells (%) [8]: 0%
- Population Normal (%) [8]: 99%
- Population Pyknosed Nuclei (%) [8]: 5%
- Population Tubulin-Different-Phenotype (%) [8]: 5%
- Total Cell Count [8]: 152
- Population Apoptotic (%) [9]: 85%
- Population Fragmented Nuclei (%) [9]: 19%
- Population Healthy Nuclei (%) [9]: 74%
- Population Hoechst High Intensity Objects (%) [9]: 2%
- Population Membrane Permeable-Phenotype (%) [9]: 3%
- Population Mitochondria Different-Phenotype (%) [9]: 1%
- Population Mitotic Cells (%) [9]: 15%
- Population Normal (%) [9]: 97%
- Population Pyknosed Nuclei (%) [9]: 5%
- Population Tubulin-Different-Phenotype (%) [9]: 2%
- Total Cell Count [9]: 344
- Population Apoptotic (%) [10]: 100%
- Population Fragmented Nuclei (%) [10]: 17%
- Population Healthy Nuclei (%) [10]: 79%
- Population Hoechst High Intensity Objects (%) [10]: 4%
- Population Membrane Permeable-Phenotype (%) [10]: 7%
- Population Mitochondria Different-Phenotype (%) [10]: 3%
- Population Mitotic Cells (%) [10]: 0%
- Population Normal (%) [10]: 95%
- Population Pyknosed Nuclei (%) [10]: 2%
- Population Tubulin-Different-Phenotype (%) [10]: 5%
- Total Cell Count [10]: 167
- Population Apoptotic (%) [11]: 91%
- Population Fragmented Nuclei (%) [11]: 19%
- Population Healthy Nuclei (%) [11]: 71%
- Population Hoechst High Intensity Objects (%) [11]: 2%
- Population Membrane Permeable-Phenotype (%) [11]: 5%
- Population Mitochondria Different-Phenotype (%) [11]: 1%
- Population Mitotic Cells (%) [11]: 8%
- Population Normal (%) [11]: 97%
- Population Pyknosed Nuclei (%) [11]: 9%
- Population Tubulin-Different-Phenotype (%) [11]: 2%
- Total Cell Count [11]: 385
- Population Apoptotic (%) [12]: 100%
- Population Fragmented Nuclei (%) [12]: 18%
- Population Healthy Nuclei (%) [12]: 74%
- Population Membrane Permeable-Phenotype (%) [12]: 8%
- Population Mitochondria Different-Phenotype (%) [12]: 4%
- Population Mitotic Cells (%) [12]: 0%
- Population Pyknosed Nuclei (%) [12]: 6%
- Population Tubulin-Different-Phenotype (%) [12]: 3%
- Total Cell Count [12]: 236
